Data as given in ChEMBL document CHEMBL3616409, “Optimization of a small molecule probe that restores e-cadherin expression” (Bioorg Med Chem Lett, 2015).

Experiments:
[1] = Restoration of e-cadherin expression in human SW620 cells at 10 uM by in-cell-western assay relative to control; format: functional, cell-based; settings: SW-620
Procedure, shortened: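 In-Cell-Western immunofluorescence read-out of e-cadherin in SW620 colon carcinoma cells after treatment at 10 μM; value is average fold change from two assessments.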

[2] = Restoration of e-cadherin expression in human SW620 cells by in-cell-western assay; format: functional, cell-based; settings: SW-620
[3] = Half life in Sprague-Dawley rat at 1 mg/kg, iv; format: ADME, organism-based; settings: in vivo
Procedure, shortened: (§1)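 Single 1 mg/kg intravenous dose in male Sprague-Dawley rats; clearance and half-life from plasma pharmacokinetics.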

[4] = Fraction unbound in mouse; format: ADME, organism-based; settings: in vivo
[5] = Intrinsic clearance in mouse microsomes; format: ADME, Microsome
[6] = target: T1, Cytochrome P450 1A2 (Homo sapiens, UniProt P05177); test: Inhibition of CYP1A2 (unknown origin); format: ADME
T1 sequence (P05177 whole entry): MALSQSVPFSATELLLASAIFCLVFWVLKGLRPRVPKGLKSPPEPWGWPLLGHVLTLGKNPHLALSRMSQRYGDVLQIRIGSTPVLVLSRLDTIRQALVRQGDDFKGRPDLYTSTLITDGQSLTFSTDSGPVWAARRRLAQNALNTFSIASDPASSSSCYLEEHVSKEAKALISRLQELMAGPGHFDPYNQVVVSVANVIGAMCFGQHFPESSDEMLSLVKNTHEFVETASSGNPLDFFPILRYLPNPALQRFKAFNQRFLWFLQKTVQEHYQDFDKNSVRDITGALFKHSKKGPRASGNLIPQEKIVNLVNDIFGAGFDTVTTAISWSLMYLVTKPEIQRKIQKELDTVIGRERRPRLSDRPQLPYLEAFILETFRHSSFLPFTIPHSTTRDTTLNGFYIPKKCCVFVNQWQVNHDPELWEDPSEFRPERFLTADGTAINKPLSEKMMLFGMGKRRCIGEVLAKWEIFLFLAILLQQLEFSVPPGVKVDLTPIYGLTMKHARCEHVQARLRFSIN
Procedure, shortened: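 CYP1A2 was assessed in a P450 isozyme panel with 3A4, 2C9 and 2D6. The compound was tested at 30 μM, and the value is reported as a threshold relative to that concentration.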

[7] = target: Cytochrome P450 3A4 (Homo sapiens, UniProt P08684); test: Inhibition of CYP3A4 (unknown origin); format: ADME
[8] = Intrinsic clearance in rat microsomes; format: ADME, Microsome
[9] = Fraction unbound in rat; format: ADME, organism-based; settings: in vivo
[10] = target: Cytochrome P450 2C9 (Homo sapiens, UniProt P11712); test: Inhibition of CYP2C9 (unknown origin); format: ADME
[11] = test system: Rattus norvegicus; test: Clearance in Sprague-Dawley rat at 1 mg/kg, iv; format: ADME, organism-based; settings: in vivo; procedure, shortened: as §1
[12] = target: Cytochrome P450 2D6 (Homo sapiens, UniProt P10635); test: Inhibition of CYP2D6 (unknown origin); format: ADME
[13] = Intrinsic clearance in human microsomes; format: ADME, Microsome
[14] = Fraction unbound in human; format: ADME, organism-based; settings: in vivo

Sequence of Cytochrome P450 2D6 (P10635 whole entry): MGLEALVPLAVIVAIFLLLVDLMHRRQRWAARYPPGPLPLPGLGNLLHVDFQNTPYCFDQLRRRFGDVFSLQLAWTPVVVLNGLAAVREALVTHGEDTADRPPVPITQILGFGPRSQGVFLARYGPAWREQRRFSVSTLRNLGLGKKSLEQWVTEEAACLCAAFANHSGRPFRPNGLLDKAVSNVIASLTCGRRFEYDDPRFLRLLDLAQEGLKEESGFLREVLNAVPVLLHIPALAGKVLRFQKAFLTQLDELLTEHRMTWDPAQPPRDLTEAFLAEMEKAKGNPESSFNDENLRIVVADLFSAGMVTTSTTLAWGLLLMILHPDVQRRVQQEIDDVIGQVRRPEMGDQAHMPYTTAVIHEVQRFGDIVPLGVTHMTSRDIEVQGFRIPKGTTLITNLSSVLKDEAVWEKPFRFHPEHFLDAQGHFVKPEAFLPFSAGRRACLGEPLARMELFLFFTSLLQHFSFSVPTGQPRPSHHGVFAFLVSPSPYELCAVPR
Sequence of Cytochrome P450 2C9 (P11712 whole entry): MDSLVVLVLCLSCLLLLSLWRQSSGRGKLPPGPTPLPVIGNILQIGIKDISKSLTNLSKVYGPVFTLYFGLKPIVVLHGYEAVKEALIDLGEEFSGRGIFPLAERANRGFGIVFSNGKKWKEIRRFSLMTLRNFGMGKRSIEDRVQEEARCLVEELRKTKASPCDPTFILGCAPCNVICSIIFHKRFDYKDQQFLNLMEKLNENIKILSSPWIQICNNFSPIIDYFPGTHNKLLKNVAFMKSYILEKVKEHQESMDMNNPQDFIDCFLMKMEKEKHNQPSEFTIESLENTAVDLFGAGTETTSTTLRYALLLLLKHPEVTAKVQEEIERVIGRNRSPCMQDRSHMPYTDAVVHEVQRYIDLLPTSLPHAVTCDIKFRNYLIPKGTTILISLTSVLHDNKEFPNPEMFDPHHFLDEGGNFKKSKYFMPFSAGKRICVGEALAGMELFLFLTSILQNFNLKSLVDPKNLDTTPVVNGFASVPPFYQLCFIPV
Sequence of Cytochrome P450 3A4 (P08684 whole entry): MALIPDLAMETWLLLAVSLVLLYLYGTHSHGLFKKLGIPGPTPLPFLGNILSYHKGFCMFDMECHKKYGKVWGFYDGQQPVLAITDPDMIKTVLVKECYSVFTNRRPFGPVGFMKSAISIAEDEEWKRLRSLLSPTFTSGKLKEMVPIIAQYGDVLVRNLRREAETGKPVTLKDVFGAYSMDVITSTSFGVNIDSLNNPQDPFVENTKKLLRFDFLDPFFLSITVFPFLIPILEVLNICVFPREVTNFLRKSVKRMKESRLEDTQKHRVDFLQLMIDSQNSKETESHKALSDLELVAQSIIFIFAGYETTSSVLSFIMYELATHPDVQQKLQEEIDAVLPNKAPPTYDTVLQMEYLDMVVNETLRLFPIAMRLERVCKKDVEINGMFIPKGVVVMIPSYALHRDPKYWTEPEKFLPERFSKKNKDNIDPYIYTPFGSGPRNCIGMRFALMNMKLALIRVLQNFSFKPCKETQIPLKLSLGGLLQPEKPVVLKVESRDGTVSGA

Row | EC50 [2] | Structure (SMILES) | fold change (FC) [1] | further results
1 |  | O=C(NCCCN1CCOCC1)c1n[nH]c2ccccc12 | 0.63 | 
2 | 8.8 µM | O=C(NCCCNC(=O)c1cc(-c2ccccc2)on1)c1ccncc1 |  | 
3 |  | Cc1cc(CNCCCNC(=O)c2cc(-c3ccccc3)on2)on1 | 3.4 | 
4 |  | O=C(NCCCNC(=O)c1cc(-c2ccccc2)on1)c1cccnc1 | 3.05 | 
5 |  | O=C(NCCCNC(=O)c1cc(-c2ccccc2)[nH]n1)c1ccncc1 | 1.29 | 
6 |  | Cn1nc(C(=O)NCCCCc2ccncc2)cc1-c1ccccc1 | 1.38 | 
7 | 12.6 µM | O=C(Cc1c[nH]c2ccccc12)NCCCCNC(=O)c1cc(-c2ccccc2)on1 |  | 
8 |  | O=C(NCCCNCc1c[nH]c2ncccc12)c1cc(-c2ccccc2)on1 | 1.67 | 
9 |  | CC(CNC(=O)c1cc(-c2cccs2)on1)c1ccncc1 (stereo unspecified) | 0.32 | 
10 |  | O=C(NCCCCNC(=O)c1cc(I)ccc1O)c1cc(-c2ccccc2)on1 | 2.43 | 
11 |  | O=C(NCCCNCc1c[nH]c2ccccc12)c1cc(-c2ccccc2)on1 | 1.44 | 
12 | 15 µM | CC(=O)n1cc(CNCCCNC(=O)c2cc(-c3ccccc3)on2)c2ccccc21 |  | 
13 |  | O=C(NCCCNCc1cccnc1)c1cc(-c2ccccc2)on1 | 3.06 | 
14 |  | O=C(NCCCCNC(=O)c1cccnc1O)c1cc(-c2ccccc2)on1 | 5.23 | half-life [3]: 456 min; Fu [4]: 0.19; clearance [5]: 180 mL/min/kg; IC50 [6]: > 30 µM; IC50 [7]: > 30 µM; clearance [8]: 33 mL/min/kg; Fu [9]: 0.11; IC50 [10]: > 30 µM; clearance [11]: 18 mL/min/kg; IC50 [12]: > 30 µM; clearance [13]: 0 mL/min/kg; Fu [14]: 0.01
15 |  | O=C(NCCCNCc1ccc(O)cc1O)c1cc(-c2ccccc2)on1 | 2.33 | 
16 | 3.7 µM | O=C(Cc1ccccc1O)NCCCNC(=O)c1cc(-c2ccccc2)on1 |  | 
17 | 5.3 µM | [N-]=[N+]=Nc1ccnc(NCCCNC(=O)c2cc(-c3ccccc3)on2)n1 |  | 
18 | 4.6 µM | O=C(NCCCCNC(=O)c1ccc(Cl)o1)c1cc(-c2ccccc2)on1 |  | 
19 |  | COc1cncc(CNCCCNC(=O)c2cc(-c3ccccc3)on2)c1 | 3.58 | 
20 |  | O=C(NCCCCNC(=O)c1cc(-c2ccccc2)on1)c1cocn1 | 3.35 | 

Row | EC50 [2] | Structure (SMILES) | fold change (FC) [1] | further results
21 | 12 µM | N#Cc1ccnc(NCCCNC(=O)c2cc(-c3ccccc3)on2)c1 |  | 
22 | 5.6 µM | Cc1ccc(C(=O)NCCCCNC(=O)c2cc(-c3ccccc3)on2)c(O)n1 |  | 
23 | 5.6 µM | Nc1cncc(C(=O)NCCCCNC(=O)c2cc(-c3cccs3)on2)n1 |  | 
24 |  | O=C(NCCCNCc1ccc(O)c(O)c1)c1cc(-c2ccccc2)on1 | 1.54 | 
25 |  | O=C(NCCCNC(=O)c1cc(Br)ccc1O)c1cc(-c2ccccc2)on1 | 2.43 | 
26 |  | O=C(NCCCNCc1ccccc1O)c1cc(-c2ccccc2)on1 | 3.59 | 
27 | 4.7 µM | O=C(NCCCCc1ccncc1)c1cc(-c2ccco2)on1 |  | 
28 |  | O=C(NCCCCNC(=O)c1cccs1)c1cc(-c2cccs2)on1 | 3.04 | 
29 |  | O=C(NCCCNC(=O)c1n[nH]c2ccccc12)c1cc(-c2ccccc2)on1 | 1.62 | 
30 |  | O=C(NCCCn1ccnc1)c1noc2ccccc12 | 1.21 | 
31 |  | O=C(NCCCCNC(=O)c1cc(-c2ccccc2)on1)c1ccc(O)c(O)c1 | 2.69 | 
32 |  | O=C(NCCCCNC(=O)c1cc(-c2ccccc2)on1)c1cscn1 | 3.7 | 
33 | 7.1 µM | O=C(NCCCCNC(=O)c1cc(-c2ccccc2)on1)c1cccnc1 |  | 
34 |  | Cc1c(C(=O)NCCCCc2ccncc2)nn(C)c1-c1ccccc1 | 0.75 | 
35 | 4.8 µM | O=C(NCCCNC(=O)c1nccs1)c1cc(-c2ccccc2)on1 |  | 
36 |  | O=C(NCCCCNC(=O)c1c[nH]c2ccccc12)c1cc(-c2ccccc2)on1 | 2.39 | 
37 |  | O=C(NCCCNCc1ccccn1)c1cc(-c2ccccc2)on1 | 2.52 | 
38 | 5 µM | O=C(NCCCCNC(=O)c1cc(-c2cccs2)on1)c1cccnc1 |  | 
39 |  | Cc1ncc(CNCCCNC(=O)c2cc(-c3ccccc3)on2)o1 | 1.5 | 
